Screening data deposited in PubChem BioAssay by Johns Hopkins Ion Channel Center.
In the library only some 2.3% were active in any assay of this set; here they are far more common.
TRPC4 agonist = activators of mouse TRPC4 channel; HEK293 TRPC4beta/mu-opioid, Fluo4 calcium fluorescence; active compounds read high; B-score at 10 µM; 0.49% of 310,000 active; AID 2237;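 active = B-score above 5 SD of library B-scores, and initial fluorescence ratio not above library mean plus 5 SD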;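 note: positive B-score marks a calcium rise read as TRPC4 activation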
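Assay system: HEK293 stable line with TRPC4beta plus mu-opioid receptor. Times: dye 45 min RT, read 110 s. Measured by: kinetic Fluo4 calcium fluorescence. Measure: B score of integrated ratio. Controls: assay buffer as low control, maximal DAMGO as high control.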
TRPC4 PAM = allosteric potentiators of mouse TRPC4 channel | Q9QUQ5 | HEK293 TRPC4beta/mu-opioid, DAMGO EC20, Fluo-4 Ca2+ flux; active compounds read high | B-score at 10 µM | 0.42% of 310,000 active | AID 2227;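 active = B-score of calcium response area above 5 SD of library B-scores, with initial fluorescence ratio within 5 SD of library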
TRPC6 act = activates the mouse TRPC6 cation channel | Q61143 | HEK293-TRPC6 membrane potential dye fluorescence; active compounds read high | B-score at 10 µM | 0.13% of 310,000 active;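 active = B-score of the integrated fluorescence ratio above library mean plus 3 SD, and starting fluorescence ratio within library mean plus 5 SD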;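 note: higher score means more depolarization so channel activation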
Target sequence (Q61143 whole entry, looked up): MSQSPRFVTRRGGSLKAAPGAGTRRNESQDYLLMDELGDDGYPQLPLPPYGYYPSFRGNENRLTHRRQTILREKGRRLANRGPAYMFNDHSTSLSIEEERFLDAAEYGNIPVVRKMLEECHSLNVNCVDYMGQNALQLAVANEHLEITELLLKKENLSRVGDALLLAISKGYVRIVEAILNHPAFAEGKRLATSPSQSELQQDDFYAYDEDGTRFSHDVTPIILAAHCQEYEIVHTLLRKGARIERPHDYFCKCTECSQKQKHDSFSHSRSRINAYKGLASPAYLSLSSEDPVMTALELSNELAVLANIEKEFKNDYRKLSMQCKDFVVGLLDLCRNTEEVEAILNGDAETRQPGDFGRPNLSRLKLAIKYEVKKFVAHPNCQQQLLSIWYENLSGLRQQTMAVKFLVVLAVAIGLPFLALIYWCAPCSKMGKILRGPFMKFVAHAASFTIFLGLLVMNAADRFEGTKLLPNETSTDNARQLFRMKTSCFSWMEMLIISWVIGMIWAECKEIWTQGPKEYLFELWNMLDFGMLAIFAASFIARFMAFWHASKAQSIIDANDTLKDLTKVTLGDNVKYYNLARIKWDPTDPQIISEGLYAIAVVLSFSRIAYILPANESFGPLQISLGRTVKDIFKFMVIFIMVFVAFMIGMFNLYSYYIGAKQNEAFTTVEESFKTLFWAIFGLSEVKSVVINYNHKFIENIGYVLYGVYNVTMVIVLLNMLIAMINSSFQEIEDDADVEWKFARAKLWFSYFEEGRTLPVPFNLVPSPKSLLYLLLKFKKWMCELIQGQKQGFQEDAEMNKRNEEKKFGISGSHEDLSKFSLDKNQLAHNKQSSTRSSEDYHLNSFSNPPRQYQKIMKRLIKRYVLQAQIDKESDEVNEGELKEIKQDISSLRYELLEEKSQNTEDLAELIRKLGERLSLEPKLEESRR
TRPC6 inhibitor = mouse TRPC6 channel inhibition; Q61143; 1.1% of 310,000 active; HEK293-TRPC6, membrane potential dye, ACh-evoked depolarization; active compounds read low; AID 2553; B-score at 10 µM;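 active = B-score under library mean minus 3 SD, initial fluorescence not abnormally high, positive integrated signal ratio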;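 note: B-score derived from integrated fluorescence ratio over the kinetic read; more negative B-score means stronger inhibition of depolarization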
TRPC4 block = inhibitors of mouse TRPC4 channel; HEK293 TRPC4beta/mu-opioid, DAMGO-evoked Fluo4 calcium flux; active compounds read low; 0.39% of 300,000 active; B-score at 10 µM; Q9QUQ5;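 active = B-score over 3 SD under the library average, no early fluorescence shift, positive overall ratio signal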
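material = TRPC4beta/mu-opioid receptor HEK293 cell line | probe or stimulus = sequential submaximal and maximal DAMGO stimulation | compound dosing = one concentration per compound | measured by = Fluo4 Ca2+ flux fluorescence | evaluation = integrated fluorescence ratio relative to baseline, converted to per-well B score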
Of the large screens only hits and unclear results are named; the others gave an inactive call.

CN(C)CCCn1c(=O)n(CCc2ccccc2)c(=O)c2c3c(sc21)CCCCC3	TRPC4 PAM 22
COc1ccc(Br)cc1CN1CCC(N2CCCC2)CC1	TRPC4 PAM 17
Cc1cc(C)n(CC(C)(O)c2ccccc2)n1 (centres undefined)	none
CN1/C(=C\C(=O)C[n+]2ccc3ccccc3c2)C(C)(C)c2ccccc21	TRPC4 block -6
C/C(=N\N1CCN(C)CC1)c1ccc(OC(F)F)cc1	none
COc1cc(/C=C/C(=O)N2CCCc3ccccc32)cc(OC)c1OC	none
C/C(=N\Nc1ccccn1)c1ccc2c(c1)OCO2	none
O=C(N/N=C/c1c(F)cccc1Cl)C(=O)N1CCCCCC1	none
CN(C)S(=O)(=O)c1cccc(COC(=O)c2ccc3c(c2)OCO3)c1	none
CCC(C)C(NC(=O)OCc1ccccc1)C(=O)NCC(c1ccccc1)N(C)C (centres undefined)	TRPC4 block -5
CN(c1ccccc1)S(=O)(=O)c1cccc(NC(=O)CSc2ncc(C(F)(F)F)cc2Cl)c1	none
CCCc1ccc(-c2cc(NC(=O)CSc3nnc(N)s3)n(-c3ccccc3)n2)cc1	none
CCOc1ccc(-n2c(-c3ccc(OC)cc3)c[n+]3c2CCCCC3)cc1	none
C=CCn1c(SCC(=O)N2CCCCC2)nnc1-c1ccncc1	TRPC4 agonist 75
Cc1ccc(C)c2nc3sc(C(=O)O)cc3cc12	TRPC4 block -7
C=CCN1CC(=O)N2C(c3ccccc3)c3[nH]c4ccccc4c3C[C@H]2C1=O (some centres undefined)	TRPC4 PAM 13
COc1nc(-c2ccccc2Cl)ccc1C#N	TRPC4 block -6
NC(=O)C1CCCN(CC(O)COCc2ccc(Cl)cc2)C1 (centres undefined)	TRPC4 agonist 189
CCOc1cc2c3c(c1)C(C)=CC(C)(C)N3C(=O)C2=O	none
O=C(NCCO)C(=O)c1c(-c2ccc(Cl)cc2)cc2ccccn12	none
Cc1cc2ccccn2c1C(=O)c1nc(NCc2ccco2)ncc1Cl	TRPC4 PAM 13
OCCC1CN(Cc2nc3ccccc3s2)CCN1CCc1ccccc1 (centres undefined)	TRPC4 agonist 60
Cc1ccc(N2CC(C(=O)Nc3ncc([N+](=O)[O-])s3)CC2=O)cc1 (centres undefined)	none
O=C(Cc1c(F)cccc1Cl)N/N=C/c1cccnc1	none
CCCCN1C(=O)C(=O)N(CC(=O)Nc2cc(OCC)c(N3CCOCC3)cc2OCC)C1=O	TRPC4 PAM 21
Oc1ccccc1Nc1nc(NCc2ccccc2)c2ccccc2n1	none
COc1ccc(/C=C2\SC(=O)N(CC(=O)Nc3ccc(F)cc3)C2=O)cc1O	TRPC4 PAM 11
Cc1cccc(CCN(C(=O)c2snc(C(N)=O)c2N)C(C(=O)NCC2CCCO2)c2ccc(F)cc2)c1 (centres undefined)	TRPC4 block -7
O=C1CC2(CCN(S(=O)(=O)c3ccccc3F)CC2)Oc2ccccc21	TRPC4 PAM 30
COc1ccc(-n2cc(CN(C)C(C)c3ccncn3)c(-c3cccc(F)c3)n2)cc1 (centres undefined)	TRPC4 block -8
O=C(O)c1c(C(=O)O)c(-c2ccc(Cl)c(Cl)c2)n2c1CSC2	none
Nc1ncc(Br)cc1S(=O)(=O)Nc1cc(C(F)(F)F)cc(C(F)(F)F)c1	TRPC4 agonist 46
COCCNc1ccc(-c2nn(C)c(=O)c3ccccc23)cc1[N+](=O)[O-]	none
Cc1ccc(-c2nn(-c3ccccc3)cc2CSC(=N)N)cc1	TRPC4 agonist 68
O=C(Cc1c(F)cccc1Cl)NCc1cccnc1	none
Cc1cc(OCC(=O)NC(C)C)cc(C)c1Br	none
CCN(Cc1ccccc1)S(=O)(=O)c1ccc(C(=O)N(CCCN(C)C)c2nc3ccc(F)cc3s2)cc1	TRPC4 agonist 63
NC(=O)c1nsc(C(=O)N(Cc2ccccc2F)C(C(=O)NCC2CCCO2)c2ccc(F)cc2)c1N (centres undefined)	TRPC4 block -8
CCCc1cc(=O)n2nc(N3CCC(C(=O)NCc4ccc(C)o4)CC3)sc2n1	none
COc1cccc(/C=C2\SC(=S)N(CC3CCCO3)C2=O)c1 (centres undefined)	TRPC4 block -6
O=C(c1cccc(F)c1)N1CCN(C2CCCCC2)CC1	none
